Screening data (PubChem)
Hits are enriched below; roughly 3% of the tested compounds scored in any of these assays.
DNA FID counter – displaces DNA intercalator in HCV helicase counter-screen | DNA fluorescent intercalator displacement, fluorescence | actives 0.17% (n = 290,000) | inhibition, % at 7.9 µM; in the data active = inhibition above about 37%;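 also: higher means more ethidium bromide displaced from hairpin DNA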
SR-BI HDL uptake – blocks mouse SR-BI lipid uptake from DiI-HDL | Q61009 | ldlA[mSR-BI] CHO cells, DiI-HDL uptake fluorescence, 3 h | inhibition, % at 12.5 µM | actives 0.96% (n = 320,000);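 active = mean replicate inhibition of at least 70% and a set share of replicates each scoring 70 or more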
Target sequence (Q61009 whole entry, looked up): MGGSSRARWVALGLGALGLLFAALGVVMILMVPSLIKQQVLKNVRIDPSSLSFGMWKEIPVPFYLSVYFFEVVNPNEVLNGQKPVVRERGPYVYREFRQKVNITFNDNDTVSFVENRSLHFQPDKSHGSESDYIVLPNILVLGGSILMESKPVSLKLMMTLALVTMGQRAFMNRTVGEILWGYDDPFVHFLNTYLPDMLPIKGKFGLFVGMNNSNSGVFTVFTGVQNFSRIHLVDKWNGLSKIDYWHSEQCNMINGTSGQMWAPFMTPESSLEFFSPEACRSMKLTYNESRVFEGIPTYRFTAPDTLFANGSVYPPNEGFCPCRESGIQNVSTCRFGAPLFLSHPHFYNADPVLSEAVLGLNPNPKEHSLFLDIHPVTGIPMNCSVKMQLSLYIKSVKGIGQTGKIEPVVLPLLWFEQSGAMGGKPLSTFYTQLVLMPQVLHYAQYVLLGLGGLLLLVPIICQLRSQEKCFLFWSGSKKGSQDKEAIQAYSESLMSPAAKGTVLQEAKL
TMEM16A act – activates or potentiates the mouse TMEM16A chloride channel. Q8BHY3. AID 623877. HEK293 TMEM16A/YFP-H148Q/I152L, iodide quench fluorescence; stronger effect = lower value. B-score at 10 µM. actives 0.3% (n = 340,000);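 active = fluorescence-ratio B-score plate-corrected deviation score at least 3 library SD below zero, with starting fluorescence score within 5 deviations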;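 also: channel opened by trigger with iodide after compound preincubation; score built on the fluorescence ratio of max minus min over baseline; more negative score means more quench and so TMEM16A activation or potentiation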
ANO1 block – inhibitors of mouse TMEM16A calcium-activated chloride channel; Q8BHY3; HEK293 TMEM16A/YFP iodide influx fluorescence, ionomycin; normalized B-score (activity score, 25-100; higher = stronger inhibition) at 10 µM; actives 1.2% (n = 310,000); AID 588511;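 active = ratio plate-corrected score three or more library SD toward inhibition, starting fluorescence score within five deviations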;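 also: score derived from kinetic fluorescence span divided by baseline fluorescence per well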
SR-BI DiI-HDL act – activators of SR-BI mediated HDL lipid uptake | CHO ldlA[mSR-BI] cells, DiI-HDL uptake fluorescence, 3 h; 100 = double the neutral-control signal | actives 0.096% (n = 320,000) | activation, % at 12.5 µM;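 active = mean replicate activation of at least 60% and every replicate at or above 60%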
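Test system: SR-BI-overexpressing, LDLR-lacking CHO cells. Measured by: DiI fluorescence, bottom read. Medium: Ham's F12 with 0.5% BSA, HEPES 25 mM, pH 7.4. Timing: 3 h uptake period with compound, 37 °C.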
Kir21 block – blocks the mouse Kir2.1 inward-rectifier potassium channel; P35561; HEK293-Kir2.1, FluxOR thallium flux fluorescence; stronger effect = lower value; B-score at 10 µM; actives 0.85% (n = 310,000); AID 1672;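 active = fluorescence ratio B-score at or below minus 3 SD of library scores, with starting-brightness B-score within 2 SD, cut at about -4.2 in these data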;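 also: channel flux triggered by added potassium and thallium sulfate stimulus; B-score of peak minus minimum fluorescence over baseline after thallium stimulus; more negative B-score means stronger Kir2.1 block with less thallium influx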
Numbers stand for hits; - = inactive; . = not tested or not shown; ! = not active in a repeat.

SMILES	DNA FID counter	SR-BI HDL uptake	TMEM16A act	ANO1 block	SR-BI DiI-HDL act	Kir21 block
COc1ccc(C(=O)NNC(=O)c2cc3ccccc3cc2O)cc1	.	114.8	-	-	-	-
Oc1ccc(CCNc2ncnc3ccc(Cl)cc23)cc1	-	-	-	100	-	-
COC(=O)c1ccc(CSc2nc3ccccc3o2)cc1	-	-	-	25	-	-
CCCCOc1ccc(S(=O)(=O)Nc2cc(OC)ccc2OC)cc1	-	-	-	25	-	-
CC(=O)c1ccc(OCCCC(=O)Nc2cc(S(=O)(=O)N3CCCCC3)ccc2C)cc1	.	-	-	.	-	.
CC(C)CN(C(=O)COC(=O)c1c2c(nc3ccccc13)CCC2)c1c(N)n(Cc2ccccc2)c(=O)[nH]c1=O	-	72	-	-	-	-
CCCOc1ccc(-c2c(C(=O)N/N=C/C3CCCCC3)nnn2-c2nonc2N)cc1	-	-	-	-	-	-
COc1ccc(S(=O)(=O)N2CCCCCC2)cc1C(=O)N(C)Cc1ccc(Cl)cc1Cl	.	-	-22	-	-	-
COc1cc(NC(=O)c2cc(-c3ccccc3)nc3c2cnn3C(C)C)cc(OC)c1OC	.	-	-	.	-	.
CC1CCCCC1NCC#CCOc1ccc(Cl)cc1 (configuration not stated)	-	-	-	-	-	-5
COc1cc(OC)c(NC(=S)Nc2cccc(C(C)=O)c2)cc1Cl	-	86.9	-	-	-	-
Cc1nn(-c2ccccc2)c(N2CCCC2)c1/C=N/NC(=O)c1cc(-c2cccnc2)nc2ccccc12	-	89	-	-	-	-
O=C(COC(=O)c1cnccn1)N=c1sccn1Cc1ccccc1Cl	.	-	-	-	-	-
O=C(Nc1nc2ccccc2s1)c1cc(-c2ccccc2)nn1-c1ccccc1	-	-	-	-	-	-
O=C(NC(Nc1ncc(S(=O)(=O)c2ccc([N+](=O)[O-])cc2)s1)(C(F)(F)F)C(F)(F)F)c1ccc(Cl)cc1	-	-	-	100	-	-6.91
Cc1cc(N/N=C/c2ccc(O)cc2O)nc(-n2nc(C)cc2C)n1	-	93.7	-	-	-	-
O=c1c2ccccc2nc(COc2ccccc2)n1/N=C/c1cn[nH]c1-c1ccccc1	-	-	-6.49	-	-	-
COc1ccc(-c2ccc(-c3nc4c(c(=O)[nH]c(=O)n4Cc4ccccc4)n3C)o2)c([N+](=O)[O-])c1	-	72	-	-	-	-
CC1=NNC(=O)C1Cc1ccccc1C (configuration not stated)	-	-	-	-	-	-
COc1ccc(C2=C(CN(C)C)C(c3ccccc3)c3ccccc3O2)cc1 (configuration not stated)	46.0!	-	-	-	-	-5.16!
Clc1ccc(-c2nc(NCCCN3CCOCC3)c3ccccc3n2)cc1	48	-	-	-	-	-
O=c1[nH]c2ccccc2nc1/C=C/c1ccccc1	-	-	-	-	-	-
Cc1noc(C)c1COC(=O)c1cccnc1Cl	-	-	-	-	-	-
COc1ccc(NS(=O)(=O)c2ccc(OC)c3ccccc23)cn1	-	-	-	-	-	-5.3
CCN1CCN(S(=O)(=O)c2cc3c(cc2Cl)NC(=O)CO3)CC1	-	-	-	-	-	-
SMILES	DNA FID counter	SR-BI HDL uptake	TMEM16A act	ANO1 block	SR-BI DiI-HDL act	Kir21 block
COc1ccc(NS(=O)(=O)c2cccc3ccccc23)cc1	.	-	-	-	-	-
Cc1occc1C(=O)Nc1nnc(C(F)(F)F)s1	-	-	-	-	-	-
COc1cccc(/C=N/NC(=O)c2ccc(-c3ccccc3)cc2)c1O	-	123	-	-	-	-
Cc1cccc2c1-c1sc(C(=O)NCCCN3CCCC(C)C3)cc1CO2 (configuration not stated)	-	-	-	-	-	-4.66
O=C(NC1CCC1)C1CCC(=O)N(Cc2cccc(F)c2)C1 (configuration not stated)	-	-	-6.21	-	-	-
Cn1cnc2ncnc(Oc3ccc(Br)cc3)c21	.	-	-	.	-	.
CC1CCc2nn(CC(=O)NCCCN3CCCC3=O)cc2C1 (configuration not stated)	.	-	-	-	-	-
CN(Cc1ccccc1)C(=O)c1cccc(NC(=O)Cc2ccc(NC(=O)C3CCCN(C(=O)c4ccccc4)C3)cc2)c1 (configuration not stated)	.	-	.	.	-	.
c1ccc(N2CCN(c3ccccc3)C2c2cccnc2)cc1	-	-	-	-	-	-
C[C@H](NC(=O)c1[nH]cnc1C(=O)Nc1ccc(CNC(=O)OC(C)(C)C)cc1)C(=O)OCc1ccccc1	.	-	-	100	-	-
CCCCC(=O)Nc1ccc(Br)cn1	-	-	-	-	-	-
O=C(c1cccc(NC2=NC3CS(=O)(=O)CC3S2)c1)N1CCN(c2ncccn2)CC1 (configuration not stated)	-	-	-	-	-	-
Cc1ccccc1-c1noc(C(C)NC(=O)c2ccco2)n1 (configuration not stated)	-	-	-	-	-	-
COc1cc(C(=O)N2CCN(C3CCCCC3)CC2)cc(OC)c1OC	-	-	-	-	-	-
O=C(N/N=C/C=C/c1ccccc1)c1cnccn1	-	-	.	-	240.5	-
O=C(COC(=O)c1cc([N+](=O)[O-])ccc1N1CCOCC1)Nc1ccccc1OC(F)F	.	73.7	-	-	-	-
CCOc1ccc(CNC(=O)CCC(=O)n2nc(C)c3ccccc32)cc1	-	-	-	-	-	-
Cc1cccc2c(C(=O)N3CCN(C(=O)c4ccco4)CC3)cc(-c3cccc(Br)c3)nc12	-	-	-	100	-	-
CCC1CN(C(=O)N2CCC(C(=O)NCc3ccccc3OC)CC2)c2ccccc2O1 (configuration not stated)	-	-	-	-	-	-
Cc1ccc(-n2cccc2C(=S)N=P(N(C)C)(N(C)C)N(C)C)cc1	-	-	-	-	-	-12
Cc1cc(OCC(=O)Nc2ccccc2C)no1	.	-	-	.	-	.
Cc1ccnc(SC2CC(=O)N(c3ccc(F)cc3)C2=O)n1 (configuration not stated)	-	-	-	-	344	-
O=C(NC(=O)c1cccc(F)c1)Nc1nc(-c2ccc(F)cc2)cc(C(F)(F)F)n1	-	-	-	-	-	-
CC(O)CC(C(=O)NNc1ccccc1)C(=O)NNc1ccccc1 (configuration not stated)	-	-	-	-	-	-
